Molecules are shown by their SMILES.

Assay [1] relates to Cricetinae gen. sp. Briefly: ED50 of retinoid required to effect reversal of keratinization. The class given is functional. The gist of the method:
(§1)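 Tracheas from Syrian golden hamsters kept on a vitamin A deficient diet from birth to 30–32 days old. Cultured serum-free (CMRL 1066 with insulin, hydrocortisone, glutamine, antibiotics), one explant per dish, 50% O2/45% N2/5% CO2, 36 °C, rocked. 3 days without retinoid, then 7 days with retinoid, medium renewed three times. Histology on day 10. Active means keratin/keratohyaline granules absent. Usually duplicate, 6–7 tracheas per concentration.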

The test system of assay [2] is Cricetinae gen. sp. Briefly: Relative potency with respect to retinoic acid in hamster tracheal organ culture assay (TOC). Format: functional, Cricetulus griseus, Trachea.
The target of assay [3] is T1, Ornithine decarboxylase (Mus musculus) (UniProt P00860).
T1 sequence (whole entry): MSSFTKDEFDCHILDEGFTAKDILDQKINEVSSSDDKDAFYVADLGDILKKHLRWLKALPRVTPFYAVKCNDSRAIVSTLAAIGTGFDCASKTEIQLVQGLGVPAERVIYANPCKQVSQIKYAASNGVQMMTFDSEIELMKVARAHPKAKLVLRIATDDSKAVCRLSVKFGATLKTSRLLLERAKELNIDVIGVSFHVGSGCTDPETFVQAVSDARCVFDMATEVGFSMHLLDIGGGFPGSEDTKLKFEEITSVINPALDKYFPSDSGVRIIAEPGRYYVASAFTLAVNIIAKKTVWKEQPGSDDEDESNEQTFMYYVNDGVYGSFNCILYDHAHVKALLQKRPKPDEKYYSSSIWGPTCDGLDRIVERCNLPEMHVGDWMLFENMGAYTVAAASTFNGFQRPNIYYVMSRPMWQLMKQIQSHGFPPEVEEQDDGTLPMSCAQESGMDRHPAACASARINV
Briefly: Percent inhibition of the induction of ornithine decarboxylase at 1.7 nmol in mouse dorsal epidermis (ODC assay). The class given is functional.

In assay [4] the target is T1, Ornithine decarboxylase (Mus musculus). Briefly: Percent inhibition of the induction of ornithine decarboxylase at 17 nmol dose in mouse dorsal epidermis (ODC assay). The class given is functional.
For assay [5] the target is unchanged. Briefly: Percent inhibition of the induction of ornithine decarboxylase in mouse dorsal epidermis (ODC assay). The class given is functional.
The subject of assay [6] is Cricetinae gen. sp. Briefly: Total cultures (14) versus active (4) at 10e-10 M conc. in hamster tracheal organ culture assay (TOC). The class given is functional, Trachea. The gist of the method:
as §1

The test system of assay [7] is Cricetinae gen. sp. The experiment in a line: Total cultures (14) versus active (8) at 10e-9 M conc. in hamster tracheal organ culture assay (TOC). Format: functional, Trachea. The gist of the method:
as §1

Assay [8] has as its system Cricetinae gen. sp. Briefly: Total cultures(7) versus active (7) at 10e-8 M conc. in hamster tracheal organ culture assay (TOC). The class given is functional, Trachea. The gist of the method: as §1
The test system of assay [9] is Cricetinae gen. sp. The experiment in a line: Total cultures(0) versus active(12)at 10e-10 M conc. in hamster tracheal organ culture assay (TOC). The class given is functional, Trachea. The gist of the method: as §1
Assay [10] relates to Cricetinae gen. sp. Briefly: Total cultures(1) versus active (13)at 10e-9 M conc. in hamster tracheal organ culture assay (TOC). Format: functional, Trachea. The gist of the method: as §1
In assay [11] the test system is Cricetinae gen. sp. The experiment in a line: Total cultures(2) versus active(12) at 10e-8 M conc. in hamster tracheal organ culture assay (TOC). Format: functional, Trachea. The gist of the method:
as §1

The test system of assay [12] is Cricetinae gen. sp. Briefly: Total cultures(15) versus active (14) at 10e-9 M conc. in hamster tracheal organ culture assay (TOC). Format: functional, Trachea. The gist of the method: as §1
Assay [13] deals with Cricetinae gen. sp. Briefly: Total cultures(15) versus active (15) at 10e-8 M conc. in hamster tracheal organ culture assay (TOC). Format: functional, Trachea. The gist of the method: as §1
The test system of assay [14] is Cricetinae gen. sp. Briefly: Total cultures(15) versus active (7) at 10e-10 M conc. in hamster tracheal organ culture assay (TOC). Format: functional, Trachea. The gist of the method: as §1
Assay [15] relates to Cricetinae gen. sp. Briefly: Total cultures(11) versus active(13) at 10e-9 M conc. in hamster tracheal organ culture assay (TOC). The class given is functional, Trachea. The gist of the method: as §1
Assay [16] deals with Cricetinae gen. sp. The experiment in a line: Total cultures (1)versus active(6) at 10e-11 M conc. in hamster tracheal organ culture assay (TOC). The class given is functional, Trachea. The gist of the method:
as §1

For assay [17], the system named is Cricetinae gen. sp. The experiment in a line: Total cultures(6) versus active(6) at 10e-8 M conc. in hamster tracheal organ culture assay (TOC). The class given is functional, Trachea. The gist of the method: as §1
Assay [18] deals with Cricetinae gen. sp. The experiment in a line: Total cultures(9) versus active(14) at 10e-10 M conc. in hamster tracheal organ culture assay (TOC). The class given is functional, Trachea. The gist of the method:
as §1

The subject of assay [19] is Cricetinae gen. sp. The experiment in a line: Total cultures(0) versus active(6) at 10e-11 M conc. in hamster tracheal organ culture assay (TOC). Format: functional, Trachea. The gist of the method:
as §1

In assay [20] the test system is Cricetinae gen. sp. The experiment in a line: Total cultures(12) versus active(12) at 10e-9 M conc. in hamster tracheal organ culture assay (TOC). Format: functional, Trachea. The gist of the method:
as §1

Assay [21] concerns Cricetinae gen. sp. Briefly: Total cultures(3) versus active(11) at 10e-10 M conc. in hamster tracheal organ culture assay (TOC). The class given is functional, Trachea. The gist of the method: as §1
Assay [22] has as its system Cricetinae gen. sp. Briefly: Total cultures(13) versus active (11) at 10e-8 M conc. in hamster tracheal organ culture assay (TOC). Format: functional, Trachea. The gist of the method: as §1
Assay [23] deals with Cricetinae gen. sp. The experiment in a line: Total cultures(14) versus active (5) at 10e-10 M conc. in hamster tracheal organ culture assay (TOC). The class given is functional, Trachea. The gist of the method:
as §1

Assay [24] relates to Cricetinae gen. sp. The experiment in a line: Total cultures(14) versus active (6) at 10e-9 M conc. in hamster tracheal organ culture assay (TOC). Format: functional, Trachea. The gist of the method: as §1

Consider `CC1=C(/C=C/C(C)=C\c2ccc(C(=O)O)cc2)C(C)(C)CCC1`, for which, in the assay on Cricetinae gen. sp. [1], the ED50 came to 0.01 nM. Further, the Relative activity in the assay with Cricetinae gen. sp. [2] is on record as under 0.1. Also, the results for the inhibition of control in [3], in assay [4] and in assay [5] were 33%, 43% and 64%, respectively.

As to `CCOC(=O)c1ccc(/C=C(C)/C=C/C2=C(C)CCCC2(C)C)cn1`, the figures for the Active/total cultures in the assay on Cricetinae gen. sp. [6], in the assay with Cricetinae gen. sp. [7] and with Cricetinae gen. sp. [8] were 29%, 57% and 100%, respectively. For the same compound, the ED50 in the assay on Cricetinae gen. sp. [1] worked out at 0.008 nM. The Relative activity in the assay with Cricetinae gen. sp. [2] was 0.4. Further, the figures for the inhibition of control in assay [3] and in assay [4] were 29% and 60%, respectively.

As for `CCOC(=O)c1ccc(/C(F)=C(C)\C=C\C2=C(C)CCCC2(C)C)cc1`, the Active/total cultures with Cricetinae gen. sp. [9] is reported as 0%; in the assay on Cricetinae gen. sp. [10], 8%; in the assay with Cricetinae gen. sp. [11], 17%. The ED50 with Cricetinae gen. sp. [1] came to 0.02 nM. The same compound came in with a Relative activity in the assay on Cricetinae gen. sp. [2] of under 0.1. In addition, the inhibition of control stood at 16% in assay [4] and 5% in assay [5].

In the case of `CC1=C(/C=C/C(C)=C/c2ccc(C(=O)O)s2)C(C)(C)CCC1`, the Active/total cultures in the assay with Cricetinae gen. sp. [12] came out at 93%; with Cricetinae gen. sp. [13] it was 100%; with Cricetinae gen. sp. [14], 47%. In addition, in the assay with Cricetinae gen. sp. [1], the ED50 was 0.02 nM. The Relative activity in the assay on Cricetinae gen. sp. [2] came out at 2. Moreover, the results for the inhibition of control in assay [3] and in assay [4] were 42% and 67%, respectively.

For the compound `CCOC(=O)c1ccc(/C=C(C)/C=C/C2=C(C)CCCC2(C)C)c(F)c1`, the Active/total cultures came to 85% in the assay with Cricetinae gen. sp. [15], 17% with Cricetinae gen. sp. [16], 100% in the assay on Cricetinae gen. sp. [17] and 64% in the assay on Cricetinae gen. sp. [18]. Further, the ED50 with Cricetinae gen. sp. [1] worked out at 0.006 nM. In the assay on Cricetinae gen. sp. [2], the Relative activity was 5. The inhibition of control is 8% in assay [3] and 46% in assay [4].

On to `CC1=C(/C=C/C(C)=C/c2ccc(C(=O)O)cc2F)C(C)(C)CCC1`, for which the Active/total cultures in the assay on Cricetinae gen. sp. [19] is 0%; in the assay with Cricetinae gen. sp. [20] it was 100%; with Cricetinae gen. sp. [21], 27%; with Cricetinae gen. sp. [17] it was 100%. In addition, in the assay on Cricetinae gen. sp. [1], the ED50 is 0.006 nM. For the same compound, the Relative activity in the assay with Cricetinae gen. sp. [2] was determined as 5. The inhibition of control in assay [3] was 37%; in assay [4] it was 78%.

With `CCOC(=O)c1ccc(/C=C(C)\C=C\C2=C(C)CCCC2(C)C)s1`, the figures for the Active/total cultures in the assay with Cricetinae gen. sp. [22], with Cricetinae gen. sp. [23] and in the assay on Cricetinae gen. sp. [24] were 85%, 36% and 43%, respectively. Further, the ED50 in the assay on Cricetinae gen. sp. [1] amounted to 0.02 nM. The Relative activity in the assay with Cricetinae gen. sp. [2] is on record as 0.3. Besides, the inhibition of control was found to be 35% in assay [3] and 76% in [4].

For the origin of these results see ChEMBL document CHEMBL1122284, “Aromatic retinoic acid analogues. 2. Synthesis and pharmacological activity” (1983).
